Measurements published in ChEMBL document CHEMBL4689842, “EUbOPEN Chemogenomics Library wave 1” (2021).
Several values for one entry are separate records, joined by “and”; a condition that tells them apart may be missing. Equal entries are not always repeated.

Legend:
Format in all cases: toxicity, cell-based
[1] = tested on: HEK-293T; test: Incucyte cell viability with HEK293T; settings: human, 10 µM, compound concentration 10 uM; note: filed as whole numbers so only -1 and 0 and 1 occur
[2] = tested on: HEK-293T; test: Multiplex assay against HEK293T; settings: human, 1 µM, compound concentration 1 uM;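 for Population Tubulin-Different-Phenotype (%): share of the cells with healthy nuclei that show this phenotype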
Summary of the method: (§1)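 Per cents of healthy-nucleus cells form the tubulin, mitochondrial-mass and membrane-permeability phenotype values. Live cells were stained at seeding with Hoechst33342, BioTracker Green Microtubule Cytoskeleton Dye, MitoTracker Red and Annexin V Alexa Fluor 680. After compound addition they were imaged on a CQ1 microscope at 37°C and 5% CO2, and CellPathfinder machine-learning gating split them into Hoechst high-intensity objects or normal cells, normal cells into healthy, pyknosed or fragmented nuclei, and pyknosed cells into mitotic or apoptotic.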

[3] = tested on: Fibroblast; test: Multiplex assay against human fibroblast; settings: 1 µM, compound concentration 1 uM; summary of the method: as §1
[4] = tested on: U2OS; test: Multiplex assay against U2OS; settings: human, 1 µM, compound concentration 1 uM; summary of the method: as §1
[5] = tested on: U2OS; test: Incucyte cell viability with U2OS; settings: human, 10 µM, compound concentration 10 uM; note: filed as whole numbers so only -1 and 0 and 1 occur
[6] = tested on: Fibroblast; test: Incucyte cell viability with human fibroblast; settings: 10 µM, compound concentration 10 uM; note: filed as whole numbers so only -1 and 0 and 1 occur
[7] = 6 h, replicate number 1, timepoint 6 hours
[8] = 12 h, replicate number 1, timepoint 12 hours
[9] = 18 h, replicate number 1, timepoint 18 hours
[10] = 24 h, replicate number 1, timepoint 24 hours

## COc1cc(Nc2ccnc3ccc(Br)cc23)cc(OC)c1OC
[1]; [7]
  Growth Rate: 0
[1]; [8]
  Growth Rate: 0
[1]; [9]
  Growth Rate: 0
[1]; [10]
  Growth Rate: 0
[2]; 12 h, replicate 1
  Population Apoptotic (%): 21% and 25%
  Population Fragmented Nuclei (%): 24% and 18%
  Population Healthy Nuclei (%): 35% and 54%
  Population Hoechst High Intensity Objects (%): 16%
  Population Membrane Permeable-Phenotype (%): 12% and 4%
  Population Mitotic Cells (%): 78% and 74%
  Population Normal (%): 83%
  Population Pyknosed Nuclei (%): 40% and 27%
  Total Cell Count: 627 and 585
[2]; 12 h, replicate 2
  Population Apoptotic (%): 17% and 8%
  Population Fragmented Nuclei (%): 11% and 4%
  Population Healthy Nuclei (%): 59% and 75%
  Population Membrane Permeable-Phenotype (%): 3% and 0%
  Population Mitotic Cells (%): 82% and 91%
  Population Normal (%): 92% and 97%
  Population Pyknosed Nuclei (%): 29% and 20%
  Total Cell Count: 1015 and 1049
[2]; 24 h, replicate 1
  Population Apoptotic (%): 32% and 19%
  Population Fragmented Nuclei (%): 23% and 12%
  Population Healthy Nuclei (%): 41% and 67%
  Population Hoechst High Intensity Objects (%): 14% and 10%
  Population Membrane Permeable-Phenotype (%): 7%
  Population Mitotic Cells (%): 67% and 80%
  Population Normal (%): 85% and 89%
  Population Pyknosed Nuclei (%): 35% and 20%
  Population Tubulin-Different-Phenotype (%): 30% and 15%
  Total Cell Count: 604 and 574
[2]; 24 h, replicate 2
  Population Apoptotic (%): 14% and 7%
  Population Fragmented Nuclei (%): 11% and 8%
  Population Healthy Nuclei (%): 50% and 79%
  Population Hoechst High Intensity Objects (%): 8% and 3%
  Population Membrane Permeable-Phenotype (%): 2% and 1%
  Population Mitochondria Different-Phenotype (%): 55%
  Population Mitotic Cells (%): 86% and 92%
  Population Normal (%): 91% and 96%
  Total Cell Count: 1011 and 1289
[3]; 12 h, replicate 1
  Population Apoptotic (%): 51% and 75%
  Population Fragmented Nuclei (%): 26% and 28%
  Population Healthy Nuclei (%): 50% and 56%
  Population Hoechst High Intensity Objects (%): 11%
  Population Membrane Permeable-Phenotype (%): 5% and 4%
  Population Mitochondria Different-Phenotype (%): 22% and 8%
  Population Mitotic Cells (%): 48% and 25%
  Population Normal (%): 88%
  Population Pyknosed Nuclei (%): 23% and 15%
  Total Cell Count: 152 and 176
[3]; 12 h, replicate 2
  Population Apoptotic (%): 50%
  Population Fragmented Nuclei (%): 66% and 79%
  Population Hoechst High Intensity Objects (%): 49% and 39%
  Population Membrane Permeable-Phenotype (%): 11% and 0%
  Population Mitotic Cells (%): 50%
  Population Normal (%): 50% and 60%
  Population Pyknosed Nuclei (%): 6% and 11%
  Population Tubulin-Different-Phenotype (%): 11% and 0%
  Total Cell Count: 65 and 56
[3]; 24 h, replicate 1
  Population Apoptotic (%): 76%
  Population Fragmented Nuclei (%): 28% and 23%
  Population Healthy Nuclei (%): 55% and 61%
  Population Hoechst High Intensity Objects (%): 15%
  Population Membrane Permeable-Phenotype (%): 6% and 1%
  Population Mitochondria Different-Phenotype (%): 1%
  Population Mitotic Cells (%): 23%
  Population Normal (%): 84%
  Population Pyknosed Nuclei (%): 15%
  Total Cell Count: 189 and 165
[3]; 24 h, replicate 2
  Population Fragmented Nuclei (%): 65% and 71%
  Population Healthy Nuclei (%): 31% and 15%
  Population Hoechst High Intensity Objects (%): 42% and 34%
  Population Membrane Permeable-Phenotype (%): 9% and 0%
  Population Mitochondria Different-Phenotype (%): 18% and 40%
  Population Normal (%): 57% and 65%
  Population Tubulin-Different-Phenotype (%): 0% and 20%
  Total Cell Count: 61 and 49
[4]; 12 h, replicate 1
  Population Apoptotic (%): 45% and 33%
  Population Fragmented Nuclei (%): 9% and 8%
  Population Healthy Nuclei (%): 83% and 79%
  Population Hoechst High Intensity Objects (%): 6% and 5%
  Population Membrane Permeable-Phenotype (%): 22% and 14%
  Population Mitochondria Different-Phenotype (%): 28% and 29%
  Population Mitotic Cells (%): 54% and 66%
  Population Normal (%): 93% and 94%
  Population Pyknosed Nuclei (%): 7% and 11%
  Population Tubulin-Different-Phenotype (%): 39% and 14%
  Total Cell Count: 135 and 196
[4]; 12 h, replicate 2
  Population Fragmented Nuclei (%): 12% and 20%
  Population Healthy Nuclei (%): 70% and 71%
  Population Hoechst High Intensity Objects (%): 12% and 19%
  Population Membrane Permeable-Phenotype (%): 25% and 16%
  Population Mitochondria Different-Phenotype (%): 38% and 23%
  Population Normal (%): 87% and 80%
  Population Pyknosed Nuclei (%): 16%
  Population Tubulin-Different-Phenotype (%): 37% and 22%
  Total Cell Count: 102 and 150
[4]; 24 h, replicate 1
  Population Apoptotic (%): 31% and 83%
  Population Fragmented Nuclei (%): 11% and 13%
  Population Healthy Nuclei (%): 71% and 66%
  Population Hoechst High Intensity Objects (%): 6%
  Population Membrane Permeable-Phenotype (%): 18% and 16%
  Population Normal (%): 93%
  Population Pyknosed Nuclei (%): 17% and 20%
  Population Tubulin-Different-Phenotype (%): 21% and 22%
  Total Cell Count: 259 and 175
[4]; 24 h, replicate 2
  Population Fragmented Nuclei (%): 10% and 14%
  Population Healthy Nuclei (%): 58% and 59%
  Population Hoechst High Intensity Objects (%): 16%
  Population Membrane Permeable-Phenotype (%): 22% and 17%
  Population Mitochondria Different-Phenotype (%): 57% and 19%
  Population Normal (%): 83%
  Population Pyknosed Nuclei (%): 31% and 25%
  Population Tubulin-Different-Phenotype (%): 33% and 28%
  Total Cell Count: 113 and 193
[5]; 0 h, replicate number 1, timepoint 0 hours
  Growth Rate: 0
[5]; [7]
  Growth Rate: 0
[5]; [8]
  Growth Rate: 0
[5]; [9]
  Growth Rate: 0
[5]; [10]
  Growth Rate: 0
[6]; [7]
  Growth Rate: 0
[6]; [8]
  Growth Rate: 0
[6]; [9]
  Growth Rate: 0
[6]; [10]
  Growth Rate: 0
